In paper PMC6661244 (Investigative Radiology, 2019):
Entries after “also recorded” stand apart in the source; their conditions may differ.

What was measured:
[1] = format: physicochemical; conditions: 2.5 mM GBCA and ZnCl2, phosphate buffer pH 7, 335 mM, 37°C, 0.47 T, up to 5 days
[2] = Osmolality; format: physicochemical; conditions: 0.5-M solution; Guerbet measurements
Outline: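 Vapour-pressure osmometry on a 0.5 M solution, triplicate readings. The osmometer was calibrated before each use with 100, 290 and 1000 mOsm/kg H2O standards.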

[3] = Viscosity; format: physicochemical; conditions: 0.5 M
Outline: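 Cone-and-plate rotational rheometry (60 mm, 2° cone) on a 0.5 M solution at 37°C. Shear rate was recorded at applied stresses of 1–5 Pa, and viscosity was taken from the slope of stress versus shear rate.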

[4] = Metabolism: HPLC analysis of plasma and urine samples; format: in vivo; conditions: Beagle dogs, 0.2 mmol Gd/kg IV
Outline: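 Urine and plasma from Beagle dogs given a 153Gd-labelled test compound (0.2 mmol Gd/kg IV) were analysed by radio-HPLC. Separation used a C18 column at 4°C, with detection by a flow scintillation analyser.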

[5] = Nuclear magnetic relaxation dispersion; format: physicochemical
[6] = system: hepatic colorectal metastases; conditions: rats, 0.1 mmol Gd/kg intravenously, 9.4 T, compared with gadobutrol; cited from earlier work

Row | r1(t)/r1(t0) ratio over time in the presence of Zn^2+ and phosphate [1] | Osmolality at 37°C at marketed concentration [2] [mOsm/kg H2O] | Viscosity at 37°C [3] [mPa·s] | Relaxivity r1 at 37°C ([5]; 3 T, in human serum, extrapolated from NMRD profiles) [mM⁻¹ s⁻¹] | r1 relaxivity (NMRD profile) ([5]; 300 MHz, ie, 7 T field, water, 37°C) [mM⁻¹ s⁻¹] | Structure (SMILES) | Metabolites in plasma and urine samples (HPLC) [4] | Lesion enhancement [6]
1 | remained constant | 843 | 7.6 | 11.6 | 10.68 | O=C(CCC(C(=O)[O-])N1CCN(C(CCC(=O)NCC(O)CO)C(=O)[O-])Cc2cccc(n2)CN(C(CCC(=O)NCC(O)CO)C(=O)[O-])CC1)NCC(O)CO.[Gd+3] (centres unmarked) [Gadopiclenol, gadolinium chelate of 2,2′,2″-(3,6,9-triaza-1(2,6)-pyridinacyclodecaphane-3,6,9-triyl)tris(5-((2,3-dihydroxypropyl)amino)-5-oxopentanoic acid)] | No metabolites were found; also recorded: only unchanged gadopiclenol | significantly better lesions enhancement
2 | remained constant |  |  |  |  | CNC[C@H](O)[C@@H](O)[C@H](O)[C@H](O)CO.O=C([O-])CN1CCN(CC(=O)[O-])CCN(CC(=O)O)CCN(CC(=O)[O-])CC1.[Gd+3] [Gadoterate (Meglumine Salt), reference compound] |  | 
